Measurements from ChEMBL document CHEMBL2346519, “Substituted indolin-2-ones as p90 ribosomal S6 protein kinase 2 (RSK2) inhibitors: Molecular docking simulation and structure-activity relationship analysis” (Bioorg Med Chem, 2013).

Tests used:
[1] = target: T1, Ribosomal protein S6 kinase alpha-3 (Homo sapiens, UniProt P51812); test: Inhibition of RSK2 (unknown origin) using AKRRRLSSLRA as substrate at 10 uM after 60 mins by fluorescence assay relative to control
MCF7 [2] = test: Cytotoxicity against human MCF7 cells assessed as growth inhibition at 100 uM after 48 hrs by MTT assay relative to control; type: functional; conditions: MCF7, 48 h, read-out: GI
How it was run: (§1)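 Single-concentration screen at 100 µM by 48 h MTT. MCF-7 cells were grown in DMEM plus 10% FBS and PC 3 cells in F-12K, 5 × 10^3 cells per well. After 4 h with MTT at 37 °C, formazan was dissolved in DMSO and absorbance read at 570 nm. Percent inhibition is reported.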

[3] = target: T1, Ribosomal protein S6 kinase alpha-3; test: Inhibition of RSK2 (unknown origin) using AKRRRLSSLRA as substrate after 60 mins by fluorescence assay
PC-3 [4] = test: Cytotoxicity against human PC3 cells assessed as growth inhibition at 100 uM after 48 hrs by MTT assay relative to control; type: functional; conditions: PC-3, 48 h, read-out: GI; how it was run: as §1
MCF7 [5] = test: Cytotoxicity against human MCF7 cells assessed as growth inhibition after 48 hrs by MTT assay; type: functional, cell-based; conditions: MCF7, 48 h
How it was run: (§2)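 MCF-7 cells grown in DMEM plus 10% FBS and PC 3 cells in F-12K, both seeded at 5 × 10^3 per well. Cells were exposed to compounds at various concentrations for 48 h. MTT was then added for 4 h at 37 °C in 5% CO2, formazan was dissolved in DMSO, and absorbance was read at 570 nm. IC50 was taken from inhibition curves of three independent experiments and measured only where inhibition at 100 µM exceeded 50%.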

PC-3 [6] = test: Cytotoxicity against human PC3 cells assessed as growth inhibition after 48 hrs by MTT assay; type: functional, cell-based; conditions: PC-3, 48 h; how it was run: as §2
[7] = target: T1, Ribosomal protein S6 kinase alpha-3; test: Inhibition of RSK2 (unknown origin)

T1 sequence (P51812 whole entry): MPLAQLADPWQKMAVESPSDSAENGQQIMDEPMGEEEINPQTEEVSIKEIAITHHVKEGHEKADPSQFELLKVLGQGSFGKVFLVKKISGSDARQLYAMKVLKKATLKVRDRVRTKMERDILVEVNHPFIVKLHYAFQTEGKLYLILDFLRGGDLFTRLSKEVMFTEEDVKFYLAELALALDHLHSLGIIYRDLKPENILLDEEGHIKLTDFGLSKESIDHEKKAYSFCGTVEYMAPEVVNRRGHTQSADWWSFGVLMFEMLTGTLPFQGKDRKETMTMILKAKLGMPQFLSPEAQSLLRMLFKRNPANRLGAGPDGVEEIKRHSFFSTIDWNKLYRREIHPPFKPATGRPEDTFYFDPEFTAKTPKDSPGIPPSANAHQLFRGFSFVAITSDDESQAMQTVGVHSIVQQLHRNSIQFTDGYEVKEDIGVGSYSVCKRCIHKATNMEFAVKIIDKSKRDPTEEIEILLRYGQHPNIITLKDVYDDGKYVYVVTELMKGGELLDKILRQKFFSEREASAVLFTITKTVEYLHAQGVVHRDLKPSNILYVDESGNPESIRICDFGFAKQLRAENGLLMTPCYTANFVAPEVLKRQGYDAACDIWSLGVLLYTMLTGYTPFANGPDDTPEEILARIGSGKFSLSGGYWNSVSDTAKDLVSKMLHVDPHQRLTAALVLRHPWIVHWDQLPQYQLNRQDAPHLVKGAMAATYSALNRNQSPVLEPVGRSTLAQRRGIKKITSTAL

SMILES | inhibition [1] [%] | further results
O=C1Nc2ccccc2/C1=C/c1ccc(-c2ccccc2Cl)o1 | 16.8 | 
O=C1Nc2ccc(Br)cc2/C1=N/NC(=O)c1ccco1 | 11.5 | 
O=C1Nc2ccccc2/C1=C/c1c[nH]nc1-c1ccc(F)cc1 | 38.6 | 
COc1ccc(-n2c(/C=C3\C(=O)Nc4ccccc43)nc3ccc(I)cc3c2=O)cc1 | 13.4 | 
O=C1Nc2ccc(Cl)cc2/C1=C/c1c[nH]nc1-c1ccc(F)cc1 | 44.5 | 
CCc1ccc2c(c1)/C(=N\NC(=O)CSc1ccc(Cl)cc1)C(=O)N2 | < 10 | 
O=C1Nc2ccc(F)cc2/C1=C/c1c[nH]nc1-c1ccccc1 | 78.4 | inhibition of growth at 100 µM (MCF7 [2]): < 10%; IC50 [3]: 8.59 µM; inhibition of growth at 100 µM (PC-3 [4]): < 10%
O=C1Nc2ccc(F)cc2/C1=C/c1c[nH]nc1-c1ccc(F)cc1 | < 10 | 
O=C1Nc2ccc(Br)cc2/C1=C/c1c[nH]nc1-c1ccc(F)cc1 | < 10 | 
O=C1Nc2ccc(Br)cc2/C1=C\c1ccco1 | 87.3 | IC50 (MCF7 [5]): 9.84 µM; IC50 (PC-3 [6]): 16.9 µM; IC50 [3]: 1.51 µM
O=C1Nc2ccc(Br)cc2/C1=N/NC(=O)c1ccc2c(c1)OCO2 | < 10 | 
O=C1Nc2ccc(Cl)cc2/C1=C\c1ccco1 | 84.8 | IC50 (MCF7 [5]): 14.7 µM; IC50 (PC-3 [6]): 23.9 µM; IC50 [3]: 2.02 µM
O=C1Nc2ccc(F)cc2/C1=C/c1ccc(-c2ccccc2Cl)o1 | 17.1 | 
O=C1Nc2ccccc2/C1=C/c1ccco1 | 69.6 | IC50 (MCF7 [5]): 30.1 µM; IC50 [3]: 3.47 µM; inhibition of growth at 100 µM (PC-3 [4]): < 10%; IC50 [7]: 7.76 µM
Cn1cc(C2=C(c3cn(CCCSC(=N)N)c4ccccc34)C(=O)NC2=O)c2ccccc21 [BISINDOLYLMALEIMIDE IX] |  | IC50 (PC-3 [6]): 1.74 µM
CCc1cccc2c1NC(=O)/C2=C1\SC(=S)NC1=O | 50.1 | inhibition of growth at 100 µM (MCF7 [2]): 16%; IC50 [3]: 17 µM; inhibition of growth at 100 µM (PC-3 [4]): 40.9%
O=C1Nc2ccc(F)cc2/C1=C/c1ccc(-c2cccc(Br)c2)o1 | 26.3 | 
O=C1Nc2ccc(Cl)cc2/C1=C1/S/C(=N\c2ccccc2)N(c2ccccc2)C1=O | < 10 | 
O=C1Nc2ccccc2/C1=C/c1ccc(-c2cccc(Br)c2)o1 | 21.9 | 
COc1ccc2c(c1)/C(=C\c1ccco1)C(=O)N2 | 25.6 | 

SMILES | inhibition [1] [%] | further results
O=C1Nc2ccccc2/C1=C/c1ccc(-c2c(Cl)cc(C(F)(F)F)cc2Cl)o1 | < 10 | 
O=C1Nc2ccc(Br)cc2/C1=C/c1ccc(-c2ccccc2Cl)o1 | 22.3 | 
Nc1ccc2c(c1)/C(=C\c1ccco1)C(=O)N2 | 100 | IC50 (MCF7 [5]): 15.5 µM; IC50 [3]: 2.49 µM; inhibition of growth at 100 µM (PC-3 [4]): < 10%
O=C1Nc2ccccc2/C1=C/c1c[nH]nc1-c1ccccc1 | 79.5 | IC50 (MCF7 [5]): 8.55 µM; IC50 (PC-3 [6]): 6.19 µM; IC50 [3]: 2.72 µM
Cc1ccc(N/N=C2/C(=O)Nc3ccc(F)cc32)cc1 | 30.1 | 
O=C1Nc2ccccc2/C1=C/c1ccc(CN2C(=O)c3ccccc3C2=O)o1 | 16.5 | 
O=C1Nc2ccc(Cl)cc2/C1=C/c1ccc(-c2cccc(Br)c2)o1 | < 10 | 
O=C1Nc2ccccc2/C1=N/N=C1\CCCc2c1[nH]c1ccc(Cl)cc21 | < 10 | 
Cc1c(Cl)ccc2c1NC(=O)/C2=C1\SC(=S)NC1=O | 39.6 | 
N=C1NC(=O)/C(=C2/C(=O)Nc3cc(Cl)ccc32)S1 | 18.4 | 
O=C1Nc2ccc(Br)cc2/C1=C/c1c[nH]nc1-c1ccccc1 | 33.6 | 
NC(=O)c1ccc(/N=C2/C(=O)Nc3ccccc32)cc1 | < 10 | 
O=C1Nc2ccc(Cl)cc2/C1=C/c1c[nH]nc1-c1ccc(Cl)cc1 | < 10 | 
O=C1Nc2ccc([N+](=O)[O-])cc2/C1=C\c1ccco1 | 29.8 | 
O=C1Nc2ccc(Cl)cc2/C1=C/c1c[nH]nc1-c1ccccc1 | 33.2 | 
CCn1c(/C=C2\C(=O)Nc3ccccc32)nc2ccccc2c1=O | < 10 | 
O=C1Nc2ccc(Br)cc2/C1=C/c1ccc(-c2cccc(Br)c2)o1 | < 10 | 
O=C1Nc2ccc(Cl)cc2/C1=C/c1ccc(-c2ccccc2Cl)o1 | 32.1 | 
Cc1cccc2c1NC(=O)/C2=C1\SC(=S)NC1=O | 92.4 | inhibition of growth at 100 µM (MCF7 [2]): 41.5%; IC50 [3]: 1.68 µM; inhibition of growth at 100 µM (PC-3 [4]): < 10%
CC(=O)NN1C(=O)/C(=C2/C(=O)Nc3ccc(C)cc32)SC1=S | 41.1 | 
